The record followed here is ChEMBL document CHEMBL1129929, “Analogues of methotrexate in rheumatoid arthritis. 1. Effects of 10-deazaaminopterin analogues on type II collagen-induced arthritis in mice” (J Med Chem, 1997).

For test [1], the system named is Mus musculus. In words: Tested for antiinflammatory activity on mouse type II collagen arthritis as Paw swelling* of all animals in each group on day 23 at intraperitoneal dose of 12 mg/kg. In kind it is functional. In outline:
(§1)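 DBA/1 mice immunized with bovine type II collagen (Courtenay method, modified), antigen booster at day 21. Compounds given ip from 2 days before the first collagen challenge, then every 2 days. Hind paw dimensions (mm) measured for both limbs of all animals, expressed as mean ± SD. Eight mice per dose; untreated controls pooled from four experiments (48 animals).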

The test system of test [2] is Mus musculus. In words: Tested for antiinflammatory activity on mouse type II collagen arthritis as Paw swelling* of all animals in each group on day 44 at intraperitoneal dose of 12 mg/kg; d means 3 animals died. It counts as functional, organism-based. More on the design: dose 12 mg/kg. The gist of the method:
as §1

The subject of test [3] is Mus musculus. In words: Tested for antiinflammatory activity on mouse type II collagen arthritis as Paw swelling* of all animals in each group on day 30 at intraperitoneal dose of 12 mg/kg. It counts as functional. In outline: as §1
The test system of test [4] is Mus musculus. The test can be described thus: Incidence of disease(mouse type II collagen arthritis) was scored as the percentage of animals within each experimental group that exhibited joint or limb inflammation on day 37 at intraperitoneal of dose 12 mg/kg (1 animal died). In kind it is functional. In outline:
(§2)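 DBA/1 mice immunised with bovine type II collagen, booster at day 21 (modified Courtenay model). Compound given intraperitoneally from 2 days before the first collagen challenge, then every 2 days. Incidence is the percentage of animals per group showing joint or limb inflammation, scored visually on days 23, 30, 37 and 44.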

Test [5] has as its system Mus musculus. In words: Incidence of disease(mouse type II collagen arthritis) was scored as the percentage of animals within each experimental group that exhibited joint or limb inflammation on day 23 at intraperitoneal dose of 12 mg/kg (1 animal died). It counts as functional. The gist of the method:
as §2

Test [6] relates to Mus musculus. The test can be described thus: Incidence of disease(mouse type II collagen arthritis) was scored as the percentage of animals within each experimental group that exhibited joint or limb inflammation on day 44 at intraperitoneal of dose 12 mg/kg; d means 3 animals died. More on the design: dose 12 mg/kg. In kind it is functional, organism-based. The settings on record: at 12 mg/kg. The gist of the method: (§3)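 DBA/1 mice were immunized with bovine type II collagen (modified Courtenay method), with a collagen booster on day 21. Compounds were given ip starting 2 days before the first collagen challenge and every 2 days thereafter. Incidence was the percentage of animals per group with joint or limb inflammation, scored on days 23, 30, 37 and 44.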

Test [7] relates to Mus musculus. The test can be described thus: Incidence of disease(mouse type II collagen arthritis) was scored as the percentage of animals within each experimental group that exhibited joint or limb inflammation on day 30 at intraperitoneal of dose 12 mg/kg (1 animal died). In kind it is functional. The gist of the method:
as §2

In test [8] the test system is Mus musculus. In words: Tested for antiinflammatory activity on mouse type II collagen arthritis as Paw swelling* of all animals in each group on day 37 at intraperitoneal dose of 12 mg/kg. It counts as functional. In outline:
as §1

The subject of test [9] is Mus musculus. The test can be described thus: Tested for antiinflammatory activity on mouse type II collagen arthritis as Paw swelling* of all animals in each group on day 44 at intraperitoneal dose of 10 mg/kg. In kind it is functional. The gist of the method: as §1
For test [10], the system named is Mus musculus. In words: Incidence of disease(mouse type II collagen arthritis) was scored as the percentage of animals within each experimental group that exhibited joint or limb inflammation on day 37 at intraperitoneal of dose 15 mg/kg. In kind it is functional. In outline: as §3
For test [11], the system named is Mus musculus. In words: Incidence of disease(mouse type II collagen arthritis) was scored as the percentage of animals within each experimental group that exhibited joint or limb inflammation on day 23 at intraperitoneal dose of 15 mg/kg. It counts as functional. The gist of the method: as §3
In test [12] the test system is Mus musculus. The test can be described thus: Incidence of disease(mouse type II collagen arthritis) was scored as the percentage of animals within each experimental group that exhibited joint or limb inflammation on day 30 at intraperitoneal of dose 15 mg/kg. It counts as functional. In outline:
as §3

Test [13] can be described thus: Concentration required to inhibit the growth of chang liver cells. In kind it is functional. The following applies: Homo sapiens.
The test system of test [14] is Mus musculus. In words: Tested for antiinflammatory activity on mouse type II collagen arthritis as Paw swelling* of all animals in each group on day 37 at intraperitoneal dose of 15 mg/kg. It counts as functional. The gist of the method:
as §1

For test [15], the system named is Mus musculus. In words: Incidence of disease(mouse type II collagen arthritis) was scored as the percentage of animals within each experimental group that exhibited joint or limb inflammation on day 44 at intraperitoneal of dose 10 mg/kg. In kind it is functional. The gist of the method: as §3
Test [16] deals with Mus musculus. In words: Incidence of disease(mouse type II collagen arthritis) was scored as the percentage of animals within each experimental group that exhibited joint or limb inflammation on day 23 at intraperitoneal dose of 10 mg/kg. In kind it is functional. In outline:
as §3

Test [17] deals with Mus musculus. In words: Tested for antiinflammatory activity on mouse type II collagen arthritis as Paw swelling* of all animals in each group on day 30 at intraperitoneal dose of 10 mg/kg. In kind it is functional. In outline: as §1
Test [18] has as its system Mus musculus. The test can be described thus: Tested for antiinflammatory activity on mouse type II collagen arthritis as Paw swelling* of all animals in each group on day 44 at intraperitoneal dose of 15 mg/kg. It counts as functional. The gist of the method: as §1
For another test, the system named is L1210. In words: Concentration required to inhibit the growth of L1210 cells. It counts as functional, cell-based. The settings on record: Mus musculus.
For test [19], the system named is Mus musculus. The test can be described thus: Tested for antiinflammatory activity on mouse type II collagen arthritis as Paw swelling* of all animals in each group on day 37 at intraperitoneal dose of 10 mg/kg. In kind it is functional. In outline:
as §1

Test [20] relates to Mus musculus. The test can be described thus: Incidence of disease(mouse type II collagen arthritis) was scored as the percentage of animals within each experimental group that exhibited joint or limb inflammation on day 44 at intraperitoneal of dose 15 mg/kg. In kind it is functional. The gist of the method: as §3
Test [21] deals with Mus musculus. The test can be described thus: Tested for antiinflammatory activity on mouse type II collagen arthritis as Paw swelling* of all animals in each group on day 23 at intraperitoneal dose of 10 mg/kg. It counts as functional. In outline:
as §1

The subject of test [22] is Mus musculus. In words: Incidence of disease(mouse type II collagen arthritis) was scored as the percentage of animals within each experimental group that exhibited joint or limb inflammation on day 30 at intraperitoneal of dose 10 mg/kg. It counts as functional. The gist of the method:
as §3

For test [23], the system named is Mus musculus. The test can be described thus: Tested for antiinflammatory activity on mouse type II collagen arthritis as Paw swelling* of all animals in each group on day 23 at intraperitoneal dose of 15 mg/kg. It counts as functional. The gist of the method:
as §1

The test system of test [24] is Mus musculus. The test can be described thus: Tested for antiinflammatory activity on mouse type II collagen arthritis as Paw swelling* of all animals in each group on day 30 at intraperitoneal dose of 15 mg/kg. In kind it is functional. In outline: as §1
In test [25] the test system is Mus musculus. The test can be described thus: Incidence of disease(mouse type II collagen arthritis) was scored as the percentage of animals within each experimental group that exhibited joint or limb inflammation on day 37 at intraperitoneal of dose 10 mg/kg. In kind it is functional. The gist of the method:
as §3

`Nc1nc(N)c2nc(CCc3ccc(C(=O)NC(CCC(=O)O)C(=O)O)nc3)cnc2n1` (stereo unspecified): the Paw swelling in the test with Mus musculus [1] was 2.14 mm; with Mus musculus [2] it was “Three animals died”; with Mus musculus [3] it was 2.11 mm; in the test on Mus musculus [8], 2.07 mm. Also, the Animals was 0% in the test on Mus musculus [4], 0% in the test on Mus musculus [5], “Three animals died” in the test with Mus musculus [6] and 0% in the test on Mus musculus [7].

As to `CCC(Cc1cnc2nc(N)nc(N)c2n1)c1ccc(C(=O)NC(CCC(=O)O)C(=O)O)s1` (stereo unspecified), the Paw swelling with Mus musculus [9] was 2.25 mm; with Mus musculus [14], 2.21 mm; in the test on Mus musculus [17], 2.15 mm; with Mus musculus [18], 2.26 mm; in the test on Mus musculus [19] it was 2.23 mm; in the test on Mus musculus [21] it was 2.13 mm. Moreover, the Paw swelling with Mus musculus [23] is 2.15 mm; in the test on Mus musculus [24] it was 2.17 mm. Besides, the Animals in the test on Mus musculus [10] was 12%; in the test on Mus musculus [11] it was 0%; in the test with Mus musculus [12] it was 0%; in the test on Mus musculus [15] it was 38%; with Mus musculus [16], 0%; in the test with Mus musculus [20], 12%. Besides, the Animals in the test on Mus musculus [22] stood at 0%; with Mus musculus [25], 25%. Further, the IC50 came to 1.6 nM in test [13] and 3.7 nM in the test with L1210.
